ChEMBL document CHEMBL1938254, “Semisynthetic neoboutomellerone derivatives as ubiquitin-proteasome pathway inhibitors” (Bioorg Med Chem, 2012)
pIC50: −log10 of the molar value. “And” between values parts separate entries of the source, which are not always exact repeats. Equal entries are not always repeated.

What was measured:
[1] = Inhibition of peptide-glutamyl-peptide-hydrolyzing activity of 20S proteasome in human DLD1 cells transfected with 4Ub-Luc gene using Z-Leu-Leu-Glu-AMC as substrate after 6 hrs by spectrofluorometric analysis; type: cell-based; conditions: dld-1
How it was run: (§1)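 DLD-1 4Ub-Luc cells seeded at 10⁴ cells/well, exposed to compound or solvent for 6 h, then 30 min in reaction buffer (30 mM Tris–HCl pH 7.5, 1 mM ATP). Chymotrypsin-like and PGPH activities read with specific fluorogenic substrates.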

DLD-1 [2] = test: Inhibition of 20S proteasome in human DLD1 cells transfected with 4Ub-Luc gene assessed as bioluminescence induction factor at 1 uM after 8 hrs by luciferase reporter gene assay relative to epoxomicin; type: cell-based
How it was run: (§2)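 Stably transfected DLD-1 cells expressing 4Ub-Luc reporter, cultured in MEM with 5% heat-inactivated serum. Seeded at 10⁴ cells/well and treated with compound or solvent for 8 h. Luciferase activity in lysates read by luminometer. Induction factor = signal of treated over untreated cells, normalised to epoxomicin at 10^-7 M run in parallel (set to 100). IF ≥10 counted active.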

[3] = Cytotoxicity against human WM266.4 cells after 72 hrs by ATPlite assay; type: functional, cell-based; conditions: WM 266-4, 72 h
How it was run: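 WM-266-4 metastatic melanoma cells grown in DMEM with 10% fetal calf serum, 2 mM L-glutamine, fungizone and penicillin–streptomycin at 37 °C, 5% CO2. Seeded at 3 × 10⁴ cells/ml, left 24 h, then exposed to increasing compound concentrations for 72 h. Viability read as ATP level (ATPlite). IC50 from nonlinear sigmoidal fit with variable Hill slope; mean of two independent experiments.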

DLD-1 [4] = test: Inhibition of 20S proteasome in human DLD1 cells transfected with 4Ub-Luc gene assessed as bioluminescence induction factor at 5 uM after 8 hrs by luciferase reporter gene assay relative to epoxomicin; type: cell-based; how it was run: as §2
DLD-1 [5] = test: Inhibition of 20S proteasome in human DLD1 cells transfected with 4Ub-Luc gene assessed as bioluminescence induction factor at 0.5 uM after 8 hrs by luciferase reporter gene assay relative to epoxomicin; type: cell-based; how it was run: as §2
[6] = Inhibition of chymotrypsin-like activity of 20S proteasome in human DLD1 cells transfected with 4Ub-Luc gene using Succinyl-Leu-Leu-Val-Tyr-AMC as substrate after 6 hrs by spectrofluorometric analysis; type: cell-based; conditions: dld-1; how it was run: as §1
DLD-1 [7] = test: Inhibition of 20S proteasome activity in human DLD1 cells transfected with 4Ub-Luc gene assessed as bioluminescence induction factor at 10 uM after 8 hrs by luciferase reporter gene assay relative to epoxomicin; type: cell-based; how it was run: as §2

| SMILES | pIC50 [1] | pIC50 [6] | fold change (FC) (DLD-1 [2]) | pIC50 [3] | fold change (FC) (DLD-1 [4]) | fold change (FC) (DLD-1 [5]) | fold change (FC) (DLD-1 [7]) |
| --- | --- | --- | --- | --- | --- | --- | --- |
| C=C(C(=O)[C@H](OC(C)=O)[C@@H](C)[C@H]1[C@@H](OC(C)=O)C[C@@]2(C)[C@@H]3CC[C@H]4[C@H](C)C(=O)C=C[C@@]45C[C@@]35CC[C@]12C)[C@@H](C)COC(=O)CN(C)C | 4.28 | 4.51 | 50 | 6.21 | 11 | 66 | 2.7 |
| C=C(C(=O)[C@H](OC(C)=O)[C@@H](C)[C@H]1[C@@H](OC(C)=O)C[C@@]2(C)[C@@H]3CC[C@H]4[C@H](C)C(=O)C=C[C@@]45C[C@@]35CC[C@]12C)[C@@H](C)COC(=O)CCN(CC)CC | 5.03 | 5.00 | 26 | – | 11 | 1.5 | 2.7 |
| C=CCOC[C@H](C)C(=C)C(=O)[C@H](O)[C@@H](C)[C@H]1[C@@H](OC(C)=O)C[C@@]2(C)[C@@H]3CC[C@H]4[C@H](C)C(=O)C=C[C@@]45C[C@@]35CC[C@]12C | – | – | 49 | 6.11 | 13 | 3.7 | 1.5 |
| C=C(C(=O)[C@H](OC(C)=O)[C@@H](C)[C@H]1[C@@H](OC(C)=O)C[C@@]2(C)[C@@H]3CC[C@H]4[C@H](C)C(=O)C=C[C@@]45C[C@@]35CC[C@]12C)[C@@H](C)COC(=O)N1CCN(C)CC1 | 4.80 | 4.89 | 68 | 6.30 | 4.2 | 8 | 1 |
| C=C(C(=O)[C@H](O)[C@@H](C)[C@H]1[C@@H](OC(C)=O)C[C@@]2(C)[C@@H]3CC[C@H]4[C@H](C)C(=O)C=C[C@@]45C[C@@]35CC[C@]12C)[C@@H](C)COC(=O)CCC(=O)O | 4.33 | 4.21 | 62 and 46 | – | 11 and 18 | 6 and 2.6 | 3.5 and 5 |
| C=C(C(=O)[C@H](O)[C@@H](C)[C@H]1[C@@H](OC(C)=O)C[C@@]2(C)[C@@H]3CC[C@H]4[C@H](C)C(=O)C=C[C@@]45C[C@@]35CC[C@]12C)[C@@H](C)COC(=O)N1CCN(C)CC1 | 4.49 | 4.41 | – | 6.34 | – | – | – |
| C=C(C(=O)[C@H](OC(=O)CNC(=O)OC(C)(C)C)[C@@H](C)[C@H]1[C@@H](OC(C)=O)C[C@@]2(C)[C@@H]3CC[C@H]4[C@H](C)C(=O)C=C[C@@]45C[C@@]35CC[C@]12C)[C@@H](C)COC(=O)CNC(=O)OC(C)(C)C | 4.42 | 4.68 | 47 | – | 33 | 4.3 | 17 |
| C=C(C(=O)[C@H](OC(C)=O)[C@@H](C)[C@H]1[C@@H](OC(C)=O)C[C@@]2(C)[C@@H]3CC[C@H]4[C@H](C)C(=O)C=C[C@@]45C[C@@]35CC[C@]12C)[C@@H](C)COC(=O)CCC(=O)O | 4.43 | 4.60 | 45 and 61 | – | 20 and 15 | 1.4 and 2 | 4.4 and 3.7 |
| C=C(C(=O)[C@H](OC(=O)CCC(=O)O)[C@@H](C)[C@H]1[C@@H](OC(C)=O)C[C@@]2(C)[C@@H]3CC[C@H]4[C@H](C)C(=O)C=C[C@@]45C[C@@]35CC[C@]12C)[C@@H](C)COC(C)=O | 5.00 | 4.92 | 69 | – | 16 | 2 | 3 |
| C=C(C(=O)[C@H](OS(=O)(=O)O)[C@@H](C)[C@H]1[C@@H](OC(C)=O)C[C@@]2(C)[C@@H]3CC[C@H]4[C@H](C)C(=O)C=C[C@@]45C[C@@]35CC[C@]12C)[C@@H](C)COS(=O)(=O)O | < 3.00 | < 3.00 | 1 | – | 1 | 1 | 1.1 |
| C=C(C(=O)[C@H](OC(C)=O)[C@@H](C)[C@H]1[C@@H](OC(C)=O)C[C@@]2(C)[C@@H]3CC[C@H]4[C@H](C)C(=O)C=C[C@@]45C[C@@]35CC[C@]12C)[C@@H](C)COP(=O)(OCC)OCC | 4.04 | 4.72 | 43 | – | 16 | 3 | 2 |

Now from value to compound, other results behind:

| pIC50 [1] | pIC50 [6] | SMILES | fold change (FC) (DLD-1 [2]) | pIC50 [3] | fold change (FC) (DLD-1 [4]) | fold change (FC) (DLD-1 [5]) | fold change (FC) (DLD-1 [7]) |
| --- | --- | --- | --- | --- | --- | --- | --- |
| 4.64 | 4.80 | C=C(C(=O)[C@H](OC(C)=O)[C@@H](C)[C@H]1[C@@H](OC(C)=O)C[C@@]2(C)[C@@H]3CC[C@H]4[C@H](C)C(=O)C=C[C@@]45C[C@@]35CC[C@]12C)[C@@H](C)CO [NEOBOUTOMELLERONE] | 48 | 5.55 | 37 | 2.1 | 4.4 |
| 4.00 | 4.30 | C=C(C(=O)[C@H](OC(=O)CCl)[C@@H](C)[C@H]1[C@@H](OC(C)=O)C[C@@]2(C)[C@@H]3CC[C@H]4[C@H](C)C(=O)C=C[C@@]45C[C@@]35CC[C@]12C)[C@@H](C)COC(C)=O | 64 | 6.18 | 21 | 23 | 5 |
| < 3.00 | < 3.00 | C=C(C(=O)[C@H](O)[C@@H](C)[C@H]1[C@@H](OC(C)=O)C[C@@]2(C)[C@@H]3CC[C@H]4[C@H](C)C(=O)C=C[C@@]45C[C@@]35CC[C@]12C)[C@@H](C)COC(=O)Nc1ccc(N(C)C)cc1 | 51 | 6.09 | 47 | 11 | 34 |
| < 3.00 | < 3.00 | C=C(C(=O)[C@H](OC(C)=O)[C@@H](C)[C@H]1[C@@H](OC(C)=O)C[C@@]2(C)[C@@H]3CC[C@H]4[C@H](C)C(=O)C=C[C@@]45C[C@@]35CC[C@]12C)[C@@H](C)COC(=O)Nc1ccc(N(C)C)cc1 | 51 | 6.02 | 63 | 19 | 60 |
| 4.37 | 4.46 | C=C(C(=O)[C@H](OC(C)=O)[C@@H](C)[C@H]1[C@@H](OC(C)=O)C[C@@]2(C)[C@@H]3CC[C@H]4[C@H](C)C(=O)C=C[C@@]45C[C@@]35CC[C@]12C)[C@@H](C)COC(C)=O | 11 | 5.82 | 48 | 1.1 | – |
| 4.89 | 4.85 | C=CC(=O)OC[C@H](C)C(=C)C(=O)[C@H](OC(C)=O)[C@@H](C)[C@H]1[C@@H](OC(C)=O)C[C@@]2(C)[C@@H]3CC[C@H]4[C@H](C)C(=O)C=C[C@@]45C[C@@]35CC[C@]12C | 20 | – | 18 | 1.4 | 2.2 |
| < 3.00 | < 3.00 | C=C(C(=O)[C@H](OC(C)=O)[C@@H](C)[C@H]1[C@@H](OC(C)=O)C[C@@]2(C)[C@@H]3CC[C@H]4[C@H](C)C(=O)C=C[C@@]45C[C@@]35CC[C@]12C)[C@@H](C)COC(=O)Nc1ccccc1 | 42 | 6.72 | 60 | 6.4 | – |
